# The list shows a part of the results. Calls of active or inactive are those of the source. Unless noted, no stated cut-off is given here; in the data, active means inhibition above about 40%; inactive means the rest.
# Columns and labels:
# [1] = inhibitors of PAF-induced NF-kB signaling, retest, confirmation, cell-based, GFP fluorescence, single concentration (AID 602472); conditions: KKLEB CF airway cells, overnight, at 5 µM, stronger effect = higher value;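 further: stimulus PAF is a Pseudomonas aeruginosa filtrate and not platelet activating factor; plate controls were DMSO wells with stimulus for no effect and unstimulated DMSO wells for full effect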
# In short: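 Material: KKLEB immortalized cystic fibrosis airway epithelial cells with NFkB-GFP reporter; buffer or medium: 2% FBS cell medium, serum-free stimulus medium; also added: PAF stimulation; dosing: 5 µM single dose; times: 2 h compound pretreatment at 37 °C, overnight PAF exposure; detection: GFP fluorescence of NFkB reporter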
# [2] = inhibitors of PAF-induced NFkB signaling in CF airway cells, dose response, cell-based, uHTS hits, panel, cytotoxicity readout (AID 624344); conditions: CF bronchial epithelial cells, PAF-induced NFkB reporter inhibition, with PAF, run 1; at 79 µM (top of the series) unless noted
# [3] = as above; conditions: CF bronchial epithelial cells, PAF-induced NFkB reporter inhibition, with PAF, run 2; at 79 µM (top of the series) unless noted
# [4] = HIF-2a reporter inhibitor retest, confirmation, luminescence, 786-0 RCC cells (AID 651580;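 active means mean inhibition across four replicates of at least 40 percent at the single tested concentration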); conditions: HIF-2a luciferase reporter luminescence, overnight, at 18.8 µM, stronger effect = higher value
# [5] = HIF-1a luciferase reporter signal reduction – MiaPaCa-2 cells, single concentration, counter-screen for HIF-2a inhibitor project, confirmation (AID 651589;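 active means mean inhibition of the reporter signal across four replicates at the single tested dose of 50% or more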); conditions: MiaPaCa-2 HIF-1a luciferase reporter, desferoxamine, overnight; at 18.8 µM; stronger effect = higher value
structure (smiles),measurement,setting,value
Cc1ncc(CC(=O)n2cc(C(=O)c3cc(Cl)ccc3O)cn2)s1,inhibition,[1],47.9% (active)
same,inhibition,[2],100%
same,inhibition,[3],108%
Cc1ccc([C@H]2C[C@H](O)[C@@H](n3cc(COC(=O)c4ccccc4)nn3)CN2CC2CCCCC2)cc1,inhibition,[1],-29.2% (inactive)
c1nnc2c3c4c(sc3ncn12)CCC4,inhibition,[1],22.1% (inactive)
Cc1ccc(NC(=O)Nc2nnc(-c3ccncc3)s2)cc1,inhibition,[1],59.6% (active)
same,inhibition,[2],103%
same,inhibition,[3],114%
CN(C)C(=O)c1cccc(-c2cnc3sc(NCc4ccc5c(c4)OCO5)nn23)c1,inhibition,[1],97.2% (active)
same,inhibition,[2],116%
same,inhibition,[3],106%
Cc1ccc(CCC(=O)Nc2ncc(Cc3cc(Cl)ccc3Cl)s2)o1,inhibition,[1],83.8% (active)
same,inhibition,[2],101%
same,inhibition,[3],101%
CCCc1nc2c(c(=O)c3ccccc3n2C)c(=O)n1C1CCCCCC1,inhibition,[1],46.9% (active)
Cc1cccc2sc(N(CCCN(C)C)C(=O)CCS(=O)(=O)c3ccccc3)nc12,inhibition,[1],84.3% (active)
same,inhibition,[4],22.5% (inactive)
same,inhibition,[5],98.9% (active)
same,inhibition,[2],98.4%
same,inhibition,[3],102%
COc1ccc(-c2ccc(CN3C(CC(C)C)C(=O)N(Cc4cn(CC5CCCCC5)nn4)CCS3(=O)=O)cc2)cn1 (stereo unspecified),inhibition,[1],36.1% (inactive)
COc1ccc(NC(=O)c2cc(-c3cc(OC)c(OC)c(OC)c3)nc3ccccc23)c(OC)c1,inhibition,[1],24.8% (inactive)
CCSc1nsc(NC(=O)Nc2cccc(C(C)=O)c2)n1,inhibition,[1],98.9% (active)
same,inhibition,[2],117%
same,inhibition,[3],97%
COc1cncc(-c2cnc3sc(NCCc4ccccn4)nn23)c1,inhibition,[1],76.6% (active)
same,inhibition,[2],102%
same,inhibition,[3],109%
CC(C)C[C@H]1CNC(=S)N1C[C@H]1CCCN1C[C@H](Cc1ccc(O)cc1)N1C[C@H](Cc2ccc(O)cc2)N(CC2CCCCC2)C1=S,inhibition,[1],56.7% (active)
same,inhibition,[2],104%
same,inhibition,[3],111%

# From PubChem BioAssay
